High-throughput results deposited in PubChem BioAssay by The Scripps Research Institute Molecular Screening Center.
PRMT1 FP inh: inhibitors of human PRMT1; Q99873; recombinant PRMT1, activity-based probe fluorescence polarization; inhibition, % at 2.79 µM; 1.3% of 370,000 active; AID 652257;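 active means inhibition above about 21% made by adding two undisclosed values, limit read from the data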
Target sequence (Q99873 whole entry, looked up): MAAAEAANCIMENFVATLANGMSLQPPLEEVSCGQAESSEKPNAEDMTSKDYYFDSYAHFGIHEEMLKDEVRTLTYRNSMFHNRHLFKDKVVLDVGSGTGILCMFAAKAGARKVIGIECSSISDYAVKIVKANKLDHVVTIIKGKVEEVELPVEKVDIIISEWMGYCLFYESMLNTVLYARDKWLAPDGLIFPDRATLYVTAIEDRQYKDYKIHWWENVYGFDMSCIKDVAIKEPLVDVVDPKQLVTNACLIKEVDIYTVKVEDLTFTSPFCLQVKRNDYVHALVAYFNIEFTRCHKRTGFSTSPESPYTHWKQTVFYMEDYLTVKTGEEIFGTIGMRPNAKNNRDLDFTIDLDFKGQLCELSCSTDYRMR
GSTO1 inh: counter-screen for RBBP9 inhibitors: inhibitors of human GSTO1. P78417. recombinant GSTO1, activity-based probe fluorescence polarization. inhibition, % at 5.96 µM. 1.1% of 300,000 active. AID 1974;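 active means inhibition above the campaign mean inhibition plus 3 SD, cut at about 35% in these data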;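 further: 0% = GSTO1-1 with DMSO and 100% = wells lacking GSTO1-1 enzyme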
Target sequence (P78417 whole entry, looked up): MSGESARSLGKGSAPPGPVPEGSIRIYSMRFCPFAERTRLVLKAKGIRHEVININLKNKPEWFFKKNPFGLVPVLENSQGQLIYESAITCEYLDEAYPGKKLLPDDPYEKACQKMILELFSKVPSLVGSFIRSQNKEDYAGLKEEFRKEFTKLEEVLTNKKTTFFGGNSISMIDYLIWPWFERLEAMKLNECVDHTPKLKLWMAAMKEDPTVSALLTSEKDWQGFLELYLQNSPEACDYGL
PME-1 primary: PME-1 (human) inhibition. Q9Y570. recombinant PME-1, FP-Rh probe fluorescence polarization. inhibition, % at 5.9 µM. 0.53% of 320,000 active. AID 2130;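 active means inhibition above the campaign mean of all compounds plus 3 SD, cut at about 26% in these data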;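 further: competitive labeling of PME-1 active site by serine hydrolase directed probe; 0% = PME-1 with DMSO and 100% = wells lacking PME-1 enzyme; inhibitors block probe labeling so polarization falls and inhibition rises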
RBBP9 inhibitor: human RBBP9 hydrolase inhibition; 0.2% of 220,000 active; recombinant RBBP9, FP-Rh probe fluorescence polarization; AID 1515; inhibition, % at 7.94 µM; O75884;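 active means inhibition above the campaign mean of all tested compounds plus 3 SD, cut at about 14% in these data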;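 further: plate controls were DMSO wells with RBBP9 for no effect and wells lacking RBBP9 protein for full effect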
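system = RBBP9 protein | input = RBBP9 at 2.5 µM in dispensed solution, before mixing | measured by = fluorescence polarization (mP), excitation 525 nm, emission 598 nm | incubation = enzyme-compound preincubation 30 min, then probe labeling 45 min, 25 °C | buffer or medium = Tris-NaCl-Pluronic buffer, pH 8.0 | compound = single dose 7.94 µM | also added = FP-Rh probe, 375 nM dispensing solution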
Fam108B inh: counter-screen for RBBP9 inhibitors: inhibitors of mouse Fam108B; inhibition, % at 9.51 µM; 0.33% of 300,000 active; recombinant Fam108B, FP-Rh probe fluorescence polarization; AID 1947;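 active means inhibition above the screen mean inhibition plus 3 SD, computed separately per campaign, cut at about 18% in these data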;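 further: inhibitors lower polarization as less probe binds the enzyme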
PAD4 FP inh: blocks human protein arginine deiminase 4; Q9UM07; recombinant PAD4, RCA probe fluorescence polarization; inhibition, % at 6.36 µM; 0.41% of 330,000 active; AID 485272;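 active means percent inhibition above a cutoff equal to the mean of all tested compounds plus 3 SD, cut at about 15% in these data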;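 further: 0% = PAD4 with RCA probe and DMSO and 100% = probe without PAD4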
PRMT1 inh conf: PRMT1 (human) inhibition, FP confirmation; 42% of 3,300 active; recombinant His-PRMT1, activity-based probe fluorescence polarization; inhibition, % at 2.79 µM; shares compounds with PRMT1 FP inh;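 active means mean inhibition across replicates above the hit cutoff derived for the earlier primary screen, cut at about 22% in these data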
The depositor's hits bear a star; . = not tested or not shown. Hits are enriched below; roughly 2.3% of the tested compounds scored in any of these assays.

SMILES | PRMT1 FP inh | GSTO1 inh | PME-1 primary | RBBP9 inhibitor | Fam108B inh | PAD4 FP inh | PRMT1 inh conf
COc1ccc(SCC(O)Cn2c3ccccc3c3ccccc32)c(OC)c1 (stereo not drawn) | 1 | . | . | . | . | . | .
COc1ccc(N2C(=O)CC(n3c(CCCCO)nc4ccccc43)C2=O)cc1 (stereo not drawn) | 25* | -11 | 4 | 0 | 1 | -4 | 19
COC(=O)[C@]12C[C@H](CC(=O)N3CCN(C(=O)c4ccco4)CC3)C(=O)N(Cc3ccco3)C1=C[C@H](C1CCCC1)O[C@@H]2C | 2 | . | . | . | . | . | .
CN(Cc1c(F)cccc1Cl)C(=O)c1ccc(NC(=O)CC2SC(N3CCCC3)=NC2=O)cc1 (stereo not drawn) | 101* | 4 | 1 | . | -4 | -7 | 2
O=C(Nc1cccc(N2C(=O)C=CC2=O)c1)c1cccs1 | 86* | -38 | -18 | . | -8 | -6 | 94*
COC(=O)/C(C#N)=C/c1c(N2CCN(c3ccccc3)CC2)nc2c(C)cccn2c1=O | 26* | . | . | . | . | . | -6
Nc1cccc([N+](=O)[O-])c1 | 2 | 1 | 8 | 0 | 6 | -4 | .
O=C(CSc1nnc(SCc2ccc(Cl)cc2)s1)N/N=C/c1c[nH]c2ccccc12 | 1 | 25 | -3 | 0 | 3 | 3 | .
CCN=C1SC(CC(=O)NCCc2ccc(OC)cc2)C(=O)N1CC (stereo not drawn) | 31* | 1 | -4 | 3 | 0 | -2 | -1
C=CCSC1=N/C(=C\c2cc(OCC)c(OC(C)=O)c([N+](=O)[O-])c2)C(=O)S1 | 28* | 21 | 64* | 2 | 12 | 0 | 8
COc1cccc(S(=O)(=O)Nc2ccc(C(=O)NCc3ccco3)cc2)c1 | 1 | 2 | -5 | -3 | -3 | 0 | .
CN(c1cnn(-c2ccccc2)c(=O)c1Cl)n1cccc1 | 0 | 1 | 0 | -7 | 0 | -4 | .
S=c1[nH]c2nc(Cl)c(Cl)nc2[nH]1 | 3 | . | . | . | . | . | .
CC(C)c1nnc(NC(=O)CCC(=O)NC2CCCCCC2)s1 | 3 | 1 | 2 | . | -2 | -2 | .
CC(C(=O)O)N1C(=O)C2C3CC(C2C1=O)C1C(c2ccccc2)c2sc(=O)[nH]c2SC31 (stereo not drawn) | 29* | 8 | -1 | -8 | 3 | 9 | 21*
Cc1ccc(-n2c(SCC(=O)Nc3ccc4c5c(cccc35)CC4)nc(O)c(C)c2=O)cc1 | 37* | 7 | 3 | -6 | 4 | 3 | 31*
CC(C)Nc1nc(N)c(C(=O)C23CC4CC(CC(C4)C2)C3)s1 | 3 | 7 | 4 | -11 | 3 | 7 | .
CCC(C)(C)n1nnnc1CN(Cc1ccco1)Cc1cc2cc3c(cc2[nH]c1=O)OCO3 | . | 6 | 0 | -3 | 3 | 0 | .
CSc1nnc(N2C(=O)C(O)=C(C(=O)c3ccco3)C2c2cccc(Cl)c2)s1 (stereo not drawn) | 30* | -2 | -5 | . | -6 | -40 | 18
O=c1c2ccccc2nc(N2CCN(c3ccccc3)CC2)n1Cc1ccccc1 | 74* | 0 | -8 | -7 | -3 | -2 | 3
CCN(c1ccccc1)S(=O)(=O)c1cc(NC(=O)C2CC2)ccc1Cl | 3 | . | . | . | . | -6 | .
CC(=O)OCC1=C(C(=O)O)N2C(=O)C(NC(=O)c3ccc(COc4ccc(Cl)cc4)o3)C2SC1 (stereo not drawn) | 36* | 7 | -10 | -5 | -1 | -4 | 12
O=C(/C=C/c1ccc(-c2ccccc2[N+](=O)[O-])o1)c1ccccc1 | 28* | 13 | 4 | 6 | -1 | -11 | -2
Cc1nc[nH]c(=O)c1Br | 1 | 0 | 2 | -4 | -1 | -3 | .
COc1ccc(C2NC(=S)N3C(c4ccc(OC)cc4)NC(=S)N23)cc1 (stereo not drawn) | 46* | -5 | -1 | -10 | -2 | 4 | 5
SMILES | PRMT1 FP inh | GSTO1 inh | PME-1 primary | RBBP9 inhibitor | Fam108B inh | PAD4 FP inh | PRMT1 inh conf
O=C(COC(=O)c1ccccc1OC(F)F)Nc1ccc2[nH]c(=O)[nH]c2c1 | 0 | 1 | -1 | . | -2 | 1 | .
O=C(Nc1ccc(F)cc1)c1ccc(Br)c(S(=O)(=O)N2CCOCC2)c1 | 0 | 7 | 1 | . | 0 | -1 | .
CC1(C)c2ccccc2N2CC(=O)N(CC(N)=O)C21C (stereo not drawn) | 56* | -71 | -157 | -66 | -123 | -89 | 14
CCCCCCN1CCS(=O)(=O)N(Cc2ccccc2)C(C(=O)OC)C1 (stereo not drawn) | 0 | . | . | . | . | . | .
Nc1ccc2nc(-c3ccccc3)cnc2c1 | 31* | 6 | 3 | . | 1 | 1 | 33*
COc1ccc(/C=C2\Sc3ccc(C(=O)NCc4cccnc4)cc3N(C)C2=O)cc1OC | 32* | -24 | -2 | -5 | 0 | -1 | 9
Cc1nc(SCc2ccc(O)c([N+](=O)[O-])c2)c([N+](=O)[O-])[nH]1 | 35* | 20 | 2 | 9 | 2 | -3 | -3
Nc1c(C(=O)c2ccccc2)sc2nsc(SCCN3CCOCC3)c12 | 6 | -16 | 8 | 4 | -2 | 2 | .
CCOC(=O)CC(=O)CSc1ncnc2c1nnn2-c1ccccc1 | 64* | -7 | 1 | . | 0 | -9 | 92*
S=c1[nH]nc(COc2ccc(Cl)cc2)n1-c1ccc(Cl)cc1 | 28* | 2 | -1 | . | 3 | -1 | 17
CCN(CC)c1ccc(N=C2C=CC(=O)C=C2NC(C)=O)cc1 | 54* | . | . | . | . | . | 3
O=C(CN(c1cccc([N+](=O)[O-])c1)S(=O)(=O)c1ccccc1)N(Cc1ccccc1)Cc1ccccc1 | 1 | -2 | 5 | -7 | 1 | 0 | .
O=C(N/N=C/c1c[nH]c2ccccc12)c1ccccc1 | -2 | 5 | 2 | . | 0 | -5 | .
CC(=Nc1ccc(O)cc1)c1sc2ccccc2c1O | 27* | 31 | 0 | 0 | 4 | -6 | 13
Cc1ccc(Cc2c(-c3ccco3)nc3ccc(Br)cn23)cc1 | 31* | . | . | . | . | . | 16
Cc1sc2nc(SCC(=O)Nc3cccc(S(N)(=O)=O)c3)[nH]c(=O)c2c1C | 27* | . | . | . | . | 0 | 1
CC(=O)Nc1ccc(S(=O)(=O)/N=C2/NC(=O)/C(=C\c3ccco3)S2)cc1 | 35* | 7 | -13 | 8 | 4 | -2 | 13
CCCc1cc(=O)[nH]c(N/N=C/C=C\c2ccccc2)n1 | -2 | -4 | 1 | 0 | 4 | -8 | .
Nc1nc(N)c2[nH]c(=S)[nH]c2n1 | 54* | . | . | . | . | . | 9
O=C(NNc1nc2ccccc2s1)c1ccc(F)cc1 | 2 | 3 | 2 | -4 | 4 | 1 | .
